According to ChEMBL document CHEMBL4118021, “Studies of TAK1-centered polypharmacology with novel covalent TAK1 inhibitors” (Bioorg Med Chem, 2017):
Blank lines part the entries; values can stand above or below the compound they belong to. The source made the active and inactive calls. The calls are words filed in the database; no cut-off is given here.

How the values were obtained:
[1] = target: Activin receptor type-1 (Homo sapiens) (UniProt Q04771); test: Inhibition of human ACVR1 (188 to 509 residues) expressed in bacterial expression system assessed as enzyme activity at 1 uM by KINOMEScan assay relative to control; design: scale not given: the % may be the effect or the level left
Summary of the method: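 In vitro ATP-site competition binding assay (KinomeScan) across a panel of 456 kinases. Compound was tested at 1 and 10 μM. The read-out is the binding inhibition score relative to control.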

[2] = target: Platelet-derived growth factor receptor beta (Homo sapiens) (UniProt P09619); test: Inhibition of human PDGFRB (582 to 1009 residues) expressed in bacterial expression system assessed as enzyme activity at 10 uM by KINOMEScan assay relative to control; design: scale not given: the % may be the effect or the level left
Summary of the method: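 In vitro ATP-site competition binding assay across a panel of 456 kinases, with compound tested at 1 and 10 μM.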

[3] = target: Deoxyribose-phosphate aldolase (Homo sapiens) (UniProt Q9Y315); test: Binding affinity to DERA in human NCI-H358 cells at 1 uM by mass spectrometry based pull down assay; format: cell-based
[4] = target: TBC1 domain family member 15 (Homo sapiens) (UniProt Q8TC07); test: Binding affinity to TBC1D15 in human NCI-H23 cells at 1 uM by mass spectrometry based pull down assay; format: cell-based
[5] = target: Poly(rC)-binding protein 1 (Homo sapiens) (UniProt Q15365); test: Binding affinity to PCBP1 in human NCI-H358 cells at 1 uM by mass spectrometry based pull down assay; format: cell-based
Poly(rC)-binding protein 1 (Homo sapiens), sequence (Q15365 whole entry): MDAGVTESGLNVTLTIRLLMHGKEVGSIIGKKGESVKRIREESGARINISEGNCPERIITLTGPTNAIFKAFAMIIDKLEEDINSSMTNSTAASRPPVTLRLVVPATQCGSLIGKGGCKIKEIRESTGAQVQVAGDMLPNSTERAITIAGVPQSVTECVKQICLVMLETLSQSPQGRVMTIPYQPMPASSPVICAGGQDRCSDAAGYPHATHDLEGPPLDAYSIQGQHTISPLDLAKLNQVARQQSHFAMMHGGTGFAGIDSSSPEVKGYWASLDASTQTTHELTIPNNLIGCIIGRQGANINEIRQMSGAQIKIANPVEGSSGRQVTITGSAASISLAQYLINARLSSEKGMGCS

[6] = target: TGF-beta-activated kinase 1 and MAP3K7-binding protein 2 (Homo sapiens) (UniProt Q9NYJ8); test: Binding affinity to TAB2 in human NCI-H23 cells at 1 uM by mass spectrometry based pull down assay; format: cell-based
TGF-beta-activated kinase 1 and MAP3K7-binding protein 2 (Homo sapiens), sequence (Q9NYJ8 whole entry): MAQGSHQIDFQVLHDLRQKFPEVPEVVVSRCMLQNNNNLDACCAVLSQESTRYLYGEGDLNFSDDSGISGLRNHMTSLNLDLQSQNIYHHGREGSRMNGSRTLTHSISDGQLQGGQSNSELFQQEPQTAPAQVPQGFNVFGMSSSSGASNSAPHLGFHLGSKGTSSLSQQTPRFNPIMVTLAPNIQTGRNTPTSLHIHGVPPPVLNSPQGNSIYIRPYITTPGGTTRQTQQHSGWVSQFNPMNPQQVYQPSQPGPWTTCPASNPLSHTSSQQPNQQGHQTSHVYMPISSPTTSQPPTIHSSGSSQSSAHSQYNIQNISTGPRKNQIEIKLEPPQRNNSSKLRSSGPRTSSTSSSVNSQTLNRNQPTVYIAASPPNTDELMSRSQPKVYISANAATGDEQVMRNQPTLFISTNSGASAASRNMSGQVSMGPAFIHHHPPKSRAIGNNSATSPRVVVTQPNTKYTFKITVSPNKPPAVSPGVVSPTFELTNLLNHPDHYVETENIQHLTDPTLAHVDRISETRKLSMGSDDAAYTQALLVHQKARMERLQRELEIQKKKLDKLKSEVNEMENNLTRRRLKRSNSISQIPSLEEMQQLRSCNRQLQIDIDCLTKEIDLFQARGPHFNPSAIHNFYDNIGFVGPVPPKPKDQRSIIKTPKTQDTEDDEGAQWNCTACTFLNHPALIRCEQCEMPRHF

[7] = target: Clathrin light chain A (Homo sapiens) (UniProt P09496); test: Binding affinity to CLTA in human NCI-H358 cells at 1 uM by mass spectrometry based pull down assay; format: cell-based
[8] = target: Nuclear pore complex protein Nup155 (Homo sapiens) (UniProt O75694); test: Binding affinity to NUP155 in human NCI-H23 cells at 1 uM by mass spectrometry based pull down assay; format: cell-based
Nuclear pore complex protein Nup155 (Homo sapiens), sequence (O75694 whole entry, one chain of several): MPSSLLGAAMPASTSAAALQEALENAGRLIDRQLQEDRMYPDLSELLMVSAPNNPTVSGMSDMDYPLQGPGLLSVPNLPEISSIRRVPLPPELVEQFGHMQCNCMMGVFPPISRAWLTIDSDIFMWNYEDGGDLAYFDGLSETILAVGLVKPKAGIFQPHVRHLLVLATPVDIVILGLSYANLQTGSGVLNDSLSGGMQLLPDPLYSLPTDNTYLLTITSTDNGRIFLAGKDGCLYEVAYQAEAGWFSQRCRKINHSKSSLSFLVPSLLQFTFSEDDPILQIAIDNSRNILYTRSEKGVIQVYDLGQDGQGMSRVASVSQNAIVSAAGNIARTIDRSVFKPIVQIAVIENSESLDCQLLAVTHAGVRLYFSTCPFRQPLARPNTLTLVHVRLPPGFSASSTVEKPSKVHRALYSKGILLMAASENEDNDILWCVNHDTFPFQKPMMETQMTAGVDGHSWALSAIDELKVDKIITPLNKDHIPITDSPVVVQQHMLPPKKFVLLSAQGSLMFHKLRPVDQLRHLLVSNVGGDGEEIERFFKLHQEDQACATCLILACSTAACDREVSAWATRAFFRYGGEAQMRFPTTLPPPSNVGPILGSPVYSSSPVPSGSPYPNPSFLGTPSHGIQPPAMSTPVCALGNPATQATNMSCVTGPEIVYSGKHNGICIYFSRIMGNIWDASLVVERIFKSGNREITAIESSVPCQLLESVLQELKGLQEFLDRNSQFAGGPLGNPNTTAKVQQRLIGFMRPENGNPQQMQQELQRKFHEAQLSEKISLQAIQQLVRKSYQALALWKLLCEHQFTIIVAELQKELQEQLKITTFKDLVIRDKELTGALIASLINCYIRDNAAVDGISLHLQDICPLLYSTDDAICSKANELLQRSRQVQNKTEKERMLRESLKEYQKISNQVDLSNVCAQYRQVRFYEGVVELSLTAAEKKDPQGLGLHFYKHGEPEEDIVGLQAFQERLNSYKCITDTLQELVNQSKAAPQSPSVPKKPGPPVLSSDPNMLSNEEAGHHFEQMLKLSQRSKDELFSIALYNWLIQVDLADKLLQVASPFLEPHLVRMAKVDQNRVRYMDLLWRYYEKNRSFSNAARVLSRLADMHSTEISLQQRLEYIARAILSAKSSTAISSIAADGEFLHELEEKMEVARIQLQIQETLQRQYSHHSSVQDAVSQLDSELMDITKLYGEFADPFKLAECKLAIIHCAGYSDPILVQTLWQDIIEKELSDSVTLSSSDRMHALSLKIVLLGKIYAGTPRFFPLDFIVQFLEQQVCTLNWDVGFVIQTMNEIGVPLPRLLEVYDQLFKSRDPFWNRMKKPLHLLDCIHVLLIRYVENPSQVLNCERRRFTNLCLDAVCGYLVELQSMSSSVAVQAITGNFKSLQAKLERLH

[9] = target: Acyl-coenzyme A thioesterase 9, mitochondrial (Homo sapiens) (UniProt Q9Y305); test: Binding affinity to ACOT9 in human NCI-H23 cells at 1 uM by mass spectrometry based pull down assay; format: cell-based
Summary of the method: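 NCI-H23 or NCI-H358 cells were grown and lysed. Lysates were incubated overnight at 4 °C with 1 μM biotinylated covalent probe or DMSO, then pulled down on streptavidin beads. Proteins were run on polyacrylamide gels and stained with Coomassie. Bands were excised, digested and identified by mass spectrometry.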

[10] = target: Opioid growth factor receptor (Homo sapiens) (UniProt Q9NZT2); test: Binding affinity to OGFR in human NCI-H358 cells at 1 uM by mass spectrometry based pull down assay; format: cell-based
Opioid growth factor receptor (Homo sapiens), sequence (Q9NZT2 whole entry): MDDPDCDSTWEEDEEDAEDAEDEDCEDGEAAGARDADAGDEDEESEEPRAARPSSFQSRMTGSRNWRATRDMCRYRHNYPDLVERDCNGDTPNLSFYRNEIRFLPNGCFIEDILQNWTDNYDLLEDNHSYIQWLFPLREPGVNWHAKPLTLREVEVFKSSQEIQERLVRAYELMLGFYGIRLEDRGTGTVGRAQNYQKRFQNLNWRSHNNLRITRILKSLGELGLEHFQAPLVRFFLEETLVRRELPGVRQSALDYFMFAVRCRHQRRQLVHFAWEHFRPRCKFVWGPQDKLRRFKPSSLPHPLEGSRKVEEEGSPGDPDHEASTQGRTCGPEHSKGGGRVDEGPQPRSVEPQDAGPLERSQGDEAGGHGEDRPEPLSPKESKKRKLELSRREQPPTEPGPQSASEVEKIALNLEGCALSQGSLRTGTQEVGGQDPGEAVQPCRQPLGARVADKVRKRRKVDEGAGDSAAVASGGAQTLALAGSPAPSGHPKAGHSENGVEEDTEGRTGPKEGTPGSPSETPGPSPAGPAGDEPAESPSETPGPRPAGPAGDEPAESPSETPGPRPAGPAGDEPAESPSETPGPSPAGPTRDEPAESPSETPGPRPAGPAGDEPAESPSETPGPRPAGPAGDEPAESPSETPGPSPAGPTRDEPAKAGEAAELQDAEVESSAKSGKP

[11] = target: Src substrate cortactin (Homo sapiens) (UniProt Q14247); test: Binding affinity to CTTN in human NCI-H358 cells at 1 uM by mass spectrometry based pull down assay; format: cell-based
Src substrate cortactin (Homo sapiens), sequence (Q14247 whole entry): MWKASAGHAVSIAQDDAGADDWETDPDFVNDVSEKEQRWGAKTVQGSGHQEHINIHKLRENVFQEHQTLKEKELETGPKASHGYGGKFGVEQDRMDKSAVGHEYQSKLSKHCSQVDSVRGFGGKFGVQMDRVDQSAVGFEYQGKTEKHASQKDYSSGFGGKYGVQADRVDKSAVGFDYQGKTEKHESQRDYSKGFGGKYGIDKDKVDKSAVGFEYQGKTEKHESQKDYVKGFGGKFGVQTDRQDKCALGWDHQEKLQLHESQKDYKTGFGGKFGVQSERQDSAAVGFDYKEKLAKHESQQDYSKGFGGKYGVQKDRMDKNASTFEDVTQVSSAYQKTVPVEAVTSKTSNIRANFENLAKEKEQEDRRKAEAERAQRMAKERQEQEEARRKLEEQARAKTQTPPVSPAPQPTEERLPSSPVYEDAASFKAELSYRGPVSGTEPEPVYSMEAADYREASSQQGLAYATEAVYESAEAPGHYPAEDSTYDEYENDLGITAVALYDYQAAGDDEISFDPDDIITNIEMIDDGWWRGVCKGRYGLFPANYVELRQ

[12] = target: Dual specificity mitogen-activated protein kinase kinase 1 (Homo sapiens) (UniProt Q02750); test: Binding affinity to MAP2K1 in human NCI-H358 cells at 1 uM by mass spectrometry based pull down assay; format: cell-based
[13] = target: Protein NipSnap homolog 1 (Homo sapiens) (UniProt Q9BPW8); test: Binding affinity to NIPSNAP1 in human NCI-H358 cells at 1 uM by mass spectrometry based pull down assay; format: cell-based
Protein NipSnap homolog 1 (Homo sapiens), sequence (Q9BPW8 whole entry): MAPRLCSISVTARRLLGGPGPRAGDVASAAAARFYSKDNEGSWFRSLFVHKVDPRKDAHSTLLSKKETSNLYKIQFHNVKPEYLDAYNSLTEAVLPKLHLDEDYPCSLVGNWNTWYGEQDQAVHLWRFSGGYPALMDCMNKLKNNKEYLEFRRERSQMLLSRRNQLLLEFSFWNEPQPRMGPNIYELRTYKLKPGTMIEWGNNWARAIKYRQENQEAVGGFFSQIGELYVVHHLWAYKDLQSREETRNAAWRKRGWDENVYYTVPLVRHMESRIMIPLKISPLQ

[14] = target: TGF-beta-activated kinase 1 and MAP3K7-binding protein 3 (Homo sapiens) (UniProt Q8N5C8); test: Binding affinity to TAB3 in human NCI-H23 cells at 1 uM by mass spectrometry based pull down assay; format: cell-based
[15] = target: Thymidylate kinase (Homo sapiens) (UniProt P23919); test: Binding affinity to DTYMK in human NCI-H358 cells at 1 uM by mass spectrometry based pull down assay; format: cell-based
Thymidylate kinase (Homo sapiens), sequence (P23919 whole entry): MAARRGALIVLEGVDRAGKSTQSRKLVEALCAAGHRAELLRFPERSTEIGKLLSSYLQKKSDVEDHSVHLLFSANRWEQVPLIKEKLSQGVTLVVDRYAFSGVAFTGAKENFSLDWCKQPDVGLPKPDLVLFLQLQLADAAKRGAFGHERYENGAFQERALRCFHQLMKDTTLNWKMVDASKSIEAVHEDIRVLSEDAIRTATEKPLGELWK

[16] = target: T-complex protein 1 subunit epsilon (Homo sapiens) (UniProt P48643); test: Binding affinity to CCT5 in human NCI-H23 cells at 1 uM by mass spectrometry based pull down assay; format: cell-based
T-complex protein 1 subunit epsilon (Homo sapiens), sequence (P48643 whole entry, one chain of several): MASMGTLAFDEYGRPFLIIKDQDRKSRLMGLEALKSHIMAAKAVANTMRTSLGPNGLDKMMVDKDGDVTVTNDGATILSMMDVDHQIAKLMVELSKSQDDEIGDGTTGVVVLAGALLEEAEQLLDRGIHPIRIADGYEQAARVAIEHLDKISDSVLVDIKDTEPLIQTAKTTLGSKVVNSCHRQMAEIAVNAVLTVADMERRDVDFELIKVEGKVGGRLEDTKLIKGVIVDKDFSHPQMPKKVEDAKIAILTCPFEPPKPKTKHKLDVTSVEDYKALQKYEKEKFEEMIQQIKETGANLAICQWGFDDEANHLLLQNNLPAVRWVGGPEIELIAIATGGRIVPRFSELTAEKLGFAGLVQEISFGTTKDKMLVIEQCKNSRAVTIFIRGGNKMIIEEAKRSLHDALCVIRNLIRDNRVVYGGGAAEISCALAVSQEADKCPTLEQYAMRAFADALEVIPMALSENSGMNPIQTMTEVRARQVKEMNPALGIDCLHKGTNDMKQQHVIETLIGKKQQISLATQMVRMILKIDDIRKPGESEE

[17] = target: Small ribosomal subunit protein mS29 (Homo sapiens) (UniProt P51398); test: Binding affinity to DAP3 in human NCI-H23 cells at 1 uM by mass spectrometry based pull down assay; format: cell-based
Gelsolin (Homo sapiens) = Gelsolin (Homo sapiens) (UniProt P06396); test: Binding affinity to GSN in human NCI-H358 cells at 1 uM by mass spectrometry based pull down assay; format: cell-based
[18] = target: Protein CIP2A (Homo sapiens) (UniProt Q8TCG1); test: Binding affinity to KIAA1524 in human NCI-H23 cells at 1 uM by mass spectrometry based pull down assay; format: cell-based
[19] = target: Large ribosomal subunit protein bL19m (Homo sapiens) (UniProt P49406); test: Binding affinity to MRPL19 in human NCI-H23 cells at 1 uM by mass spectrometry based pull down assay; format: cell-based
[20] = target: Elongation factor 1-gamma (Homo sapiens) (UniProt P26641); test: Binding affinity to EEF1G in human NCI-H358 cells at 1 uM by mass spectrometry based pull down assay; format: cell-based
[21] = target: Ubiquitin-associated protein 2-like (Homo sapiens) (UniProt Q14157); test: Binding affinity to UBAP2L in human NCI-H358 cells at 1 uM by mass spectrometry based pull down assay; format: cell-based
[22] = target: Tropomyosin alpha-4 chain (Homo sapiens) (UniProt P67936); test: Binding affinity to TPM4 in human NCI-H358 cells at 1 uM by mass spectrometry based pull down assay; format: cell-based
Tropomyosin alpha-4 chain (Homo sapiens), sequence (P67936 whole entry): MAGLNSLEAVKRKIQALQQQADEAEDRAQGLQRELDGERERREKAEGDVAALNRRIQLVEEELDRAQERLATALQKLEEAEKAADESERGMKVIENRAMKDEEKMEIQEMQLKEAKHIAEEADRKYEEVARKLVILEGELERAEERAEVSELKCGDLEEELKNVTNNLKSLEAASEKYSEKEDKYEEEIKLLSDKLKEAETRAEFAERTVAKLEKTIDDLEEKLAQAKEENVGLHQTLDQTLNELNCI

[23] = target: Mitogen-activated protein kinase kinase kinase 21 (Homo sapiens) (UniProt Q5TCX8); test: Inhibition of MLK4 in human SKCO1 cells at 1 uM after 4 hrs using biotin labeled DLKSSNILLLEK probe by mass-spectrometric analysis relative to control; format: cell-based

SMILES: COc1cc(O)c2c(c1)/C=C/C[C@H](O)[C@H](O)C(=O)/C=C\C[C@H](C)OC2=O
- Activity [1]: 21%
- Activity [2]: 0.05%

- Activity [3]: Active
- Activity [4]: Active
- Activity [5]: Active
- Activity [6]: Active
- Activity [7]: Active
- Activity [8]: Active
- Activity [9]: Active
- Activity [10]: Active
- Activity [11]: Active
- Activity [12]: Active
- Activity [13]: Active
- Activity [14]: Active
- Activity [15]: Active
- Activity [16]: Active
- Activity [17]: Active
- Activity (Gelsolin (Homo sapiens)): Active
- Activity [18]: Active
- Activity [19]: Active
- Activity [20]: Active
- Activity [21]: Active
- Activity [22]: Active
SMILES: C=CC(=O)Nc1ccccc1Nc1nc(Nc2ccc(N3CCN(CCOCCOCCOCCNC(=O)CCCC[C@@H]4SC[C@@H]5NC(=O)N[C@@H]54)CC3)cc2)ncc1Cl

SMILES: C=CC(=O)Nc1ccccc1Nc1nc(Nc2ccc(N3CCN(C)CC3)cc2)ncc1Cl
- inhibition [23]: -1.1%
